Laboratory results taken from ChEMBL document CHEMBL1268917, “Synthesis and biological evaluation of radio-iodinated benzimidazoles as SPECT imaging agents for NR2B subtype of NMDA receptor” (Bioorg Med Chem, 2010).

Columns and labels:
[1] = tested on: Spleen; test: Biodistribution in ddY mouse spleen assessed per gram of tissue at 14.8 kBq, iv after 180 mins; format: ADME, organism-based; details: in vivo, 3 h
Summary of the method: (§1)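 Radioiodinated tracer (14.8 kBq) injected via tail vein into male ddY mice (6 weeks, 30–35 g). Organs removed at set times after injection, weighed and gamma-counted; uptake expressed as % injected dose per gram tissue, mean ± SD, n = 5–6.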

[2] = tested on: Kidney; test: Biodistribution in ddY mouse kidney assessed per gram of tissue at 14.8 kBq, iv after 60 mins; format: ADME, organism-based; details: in vivo, 1 h
Summary of the method: (§2)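 Killed at set times after injection; organs and blood removed, weighed, gamma counted. Data as % injected dose per gram tissue, mean SD, n = 5–6.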

[3] = tested on: Heart; test: Biodistribution in ddY mouse heart assessed per gram of tissue at 14.8 kBq, iv after 30 mins; format: ADME, organism-based; details: in vivo, 0.5 h; summary of the method: as §2
[4] = tested on: Brain; test: Biodistribution in ddY mouse brain assessed per gram of tissue at 148 kBq, iv after 180 mins in presence of 200 mg/kg, iv of probenecid administered 30 mins before compound challenge (reference value: 0.44 +/- 0.06 %); details: in vivo, 3 h
[5] = tested on: Pancreas; test: Biodistribution in ddY mouse pancreas assessed per gram of tissue at 14.8 kBq, iv after 60 mins; format: ADME, organism-based; details: in vivo, 1 h; summary of the method: as §1
[6] = tested on: Intestine; test: Biodistribution in ddY mouse intestine assessed per gram of tissue at 14.8 kBq, iv after 360 mins; format: ADME, organism-based; details: in vivo, 6 h; summary of the method: as §2
[7] = tested on: Liver; test: Biodistribution in ddY mouse liver assessed per gram of tissue at 14.8 kBq, iv after 30 mins; format: ADME, organism-based; details: in vivo, 0.5 h; summary of the method: as §2
[8] = tested on: Brain; test: Biodistribution in ddY mouse brain assessed per gram of tissue at 148 kBq, iv after 180 mins in presence of 50 mg/kg, iv of cyclosporin A administered 30 mins before compound challenge (reference value: 0.50 +/- 0.04 %); format: ADME, organism-based; parameters: dose 50 mg/kg, route intravenous; details: in vivo, 3 h
[9] = tested on: Stomach; test: Biodistribution in ddY mouse stomach assessed per gram of tissue at 14.8 kBq, iv after 180 mins; format: ADME, organism-based; details: in vivo, 3 h; summary of the method: as §1
[10] = tested on: Brain; test: Biodistribution in ddY mouse brain assessed per gram of tissue at 14.8 kBq, iv after 0.5 mins; format: ADME, organism-based; details: in vivo; summary of the method: as §2
[11] = tested on: Pancreas; test: Biodistribution in ddY mouse pancreas assessed per gram of tissue at 14.8 kBq, iv after 180 mins; format: ADME, organism-based; details: in vivo, 3 h; summary of the method: as §1
[12] = tested on: Blood; test: Biodistribution in ddY mouse blood assessed per gram of tissue at 14.8 kBq, iv after 360 mins; format: ADME, organism-based; details: in vivo, 6 h; summary of the method: as §2
[13] = tested on: Lung; test: Biodistribution in ddY mouse lung assessed per gram of tissue at 14.8 kBq, iv after 5 mins; format: ADME, organism-based; details: in vivo; summary of the method: as §1
[14] = tested on: Blood; test: Biodistribution in ddY mouse blood assessed per gram of tissue at 14.8 kBq, iv after 180 mins; format: ADME, organism-based; details: in vivo, 3 h; summary of the method: as §2
[15] = tested on: Blood; test: Biodistribution in ddY mouse blood assessed per gram of tissue at 14.8 kBq, iv after 60 mins; format: ADME, organism-based; details: in vivo, 1 h; summary of the method: as §2
[16] = tested on: Kidney; test: Biodistribution in ddY mouse kidney assessed per gram of tissue at 148 kBq, iv after 180 mins in presence of 50 mg/kg, iv of cyclosporin A administered 30 mins before compound challenge (reference value: 4.49 +/- 1.34 %); format: ADME, organism-based; parameters: dose 50 mg/kg, route intravenous; details: in vivo, 3 h
[17] = tested on: Heart; test: Biodistribution in ddY mouse heart assessed per gram of tissue at 14.8 kBq, iv after 360 mins; format: ADME, organism-based; details: in vivo, 6 h; summary of the method: as §2
[18] = tested on: Brain; test: Biodistribution in ddY mouse brain assessed per gram of tissue at 14.8 kBq, iv after 180 mins; format: ADME, organism-based; details: in vivo, 3 h; summary of the method: as §2
[19] = tested on: Liver; test: Biodistribution in ddY mouse liver assessed per gram of tissue at 14.8 kBq, iv after 60 mins; format: ADME, organism-based; details: in vivo, 1 h; summary of the method: as §1
[20] = tested on: Blood; test: Biodistribution in ddY mouse blood assessed per gram of tissue at 14.8 kBq, iv after 5 mins; format: ADME, organism-based; details: in vivo; summary of the method: as §2
[21] = tested on: Brain; test: Biodistribution in ddY mouse brain assessed per gram of tissue at 14.8 kBq, iv after 5 mins; format: ADME, organism-based; details: in vivo; summary of the method: as §2
[22] = tested on: Kidney; test: Biodistribution in ddY mouse kidney assessed per gram of tissue at 14.8 kBq, iv after 180 mins; format: ADME, organism-based; details: in vivo, 3 h; summary of the method: as §2
[23] = tested on: Pancreas; test: Biodistribution in ddY mouse pancreas assessed per gram of tissue at 14.8 kBq, iv after 30 mins; format: ADME, organism-based; details: in vivo, 0.5 h; summary of the method: as §1
[24] = tested on: Kidney; test: Biodistribution in ddY mouse kidney assessed per gram of tissue at 14.8 kBq, iv after 5 mins; format: ADME, organism-based; details: in vivo; summary of the method: as §2
[25] = tested on: Kidney; test: Biodistribution in ddY mouse kidney assessed per gram of tissue at 148 kBq, iv after 180 mins in presence of 200 mg/kg, iv of probenecid administered 30 mins before compound challenge (reference value: 6.29 +/- 1.47 %); details: in vivo, 3 h
[26] = tested on: Kidney; test: Biodistribution in ddY mouse kidney assessed per gram of tissue at 14.8 kBq, iv after 30 mins; format: ADME, organism-based; details: in vivo, 0.5 h; summary of the method: as §2
[27] = tested on: Spleen; test: Biodistribution in ddY mouse spleen assessed per gram of tissue at 14.8 kBq, iv after 360 mins; format: ADME, organism-based; details: in vivo, 6 h; summary of the method: as §1
[28] = tested on: Liver; test: Biodistribution in ddY mouse liver assessed per gram of tissue at 14.8 kBq, iv after 0.5 mins; format: ADME, organism-based; details: in vivo; summary of the method: as §2
[29] = tested on: Intestine; test: Biodistribution in ddY mouse intestine assessed per gram of tissue at 14.8 kBq, iv after 30 mins; format: ADME, organism-based; details: in vivo, 0.5 h; summary of the method: as §2
[30] = tested on: Spleen; test: Biodistribution in ddY mouse spleen assessed per gram of tissue at 14.8 kBq, iv after 0.5 mins; format: ADME, organism-based; details: in vivo; summary of the method: as §1
[31] = tested on: Intestine; test: Biodistribution in ddY mouse intestine assessed per gram of tissue at 14.8 kBq, iv after 0.5 mins; format: ADME, organism-based; details: in vivo; summary of the method: as §2
[32] = tested on: Stomach; test: Biodistribution in ddY mouse stomach assessed per gram of tissue at 14.8 kBq, iv after 360 mins; format: ADME, organism-based; details: in vivo, 6 h; summary of the method: as §1
[33] = tested on: Spleen; test: Biodistribution in ddY mouse spleen assessed per gram of tissue at 14.8 kBq, iv after 5 mins; format: ADME, organism-based; details: in vivo; summary of the method: as §1
[34] = tested on: Kidney; test: Biodistribution in ddY mouse kidney assessed per gram of tissue at 14.8 kBq, iv after 360 mins; format: ADME, organism-based; details: in vivo, 6 h; summary of the method: as §2
[35] = tested on: Liver; test: Biodistribution in ddY mouse liver assessed per gram of tissue at 14.8 kBq, iv after 360 mins; format: ADME, organism-based; details: in vivo, 6 h; summary of the method: as §2
[36] = tested on: Lung; test: Biodistribution in ddY mouse lung assessed per gram of tissue at 14.8 kBq, iv after 180 mins; format: ADME, organism-based; details: in vivo, 3 h; summary of the method: as §1
[37] = tested on: Liver; test: Biodistribution in ddY mouse liver assessed per gram of tissue at 148 kBq, iv after 180 mins in presence of 50 mg/kg, iv of cyclosporin A administered 30 mins before compound challenge (reference value: 16.20 +/- 1.34 %); format: ADME, organism-based; parameters: dose 50 mg/kg, route intravenous; details: in vivo, 3 h
[38] = tested on: Lung; test: Biodistribution in ddY mouse lung assessed per gram of tissue at 14.8 kBq, iv after 30 mins; format: ADME, organism-based; details: in vivo, 0.5 h; summary of the method: as §1
[39] = tested on: Lung; test: Biodistribution in ddY mouse lung assessed per gram of tissue at 14.8 kBq, iv after 60 mins; format: ADME, organism-based; details: in vivo, 1 h; summary of the method: as §1
[40] = tested on: Heart; test: Biodistribution in ddY mouse heart assessed per gram of tissue at 14.8 kBq, iv after 5 mins; format: ADME, organism-based; details: in vivo; summary of the method: as §2
[41] = tested on: Heart; test: Biodistribution in ddY mouse heart assessed per gram of tissue at 14.8 kBq, iv after 60 mins; format: ADME, organism-based; details: in vivo, 1 h; summary of the method: as §2
[42] = tested on: Blood; test: Biodistribution in ddY mouse blood assessed per gram of tissue at 14.8 kBq, iv after 30 mins; format: ADME, organism-based; details: in vivo, 0.5 h; summary of the method: as §2
[43] = tested on: Pancreas; test: Biodistribution in ddY mouse pancreas assessed per gram of tissue at 14.8 kBq, iv after 360 mins; format: ADME, organism-based; details: in vivo, 6 h; summary of the method: as §1
[44] = tested on: Heart; test: Biodistribution in ddY mouse heart assessed per gram of tissue at 14.8 kBq, iv after 180 mins; format: ADME, organism-based; details: in vivo, 3 h; summary of the method: as §2

SMILES: Oc1ccc2nc(CN3CCC(Cc4ccc([125I])cc4)CC3)[nH]c2c1
- Drug uptake [1]: 4.25 % ID/g
- Drug uptake [2]: 10.34 % ID/g
- Drug uptake [3]: 2.31 % ID/g
- Drug uptake [4]: 0.57 % ID/g
- Drug uptake [5]: 6.35 % ID/g
- Drug uptake [6]: 5.89 % ID/g
- Drug uptake [7]: 28.99 % ID/g
- Drug uptake [8]: 0.66 % ID/g
- Drug uptake [9]: 2.51 % ID/g
- Drug uptake [10]: 0.21 % ID/g
- Drug uptake [11]: 6.53 % ID/g
- Drug uptake [12]: 0.28 % ID/g
- Drug uptake [13]: 14.48 % ID/g
- Drug uptake [14]: 0.3 % ID/g
- Drug uptake [15]: 0.75 % ID/g
- Drug uptake [16]: 4.8 % ID/g
- Drug uptake [17]: 1.58 % ID/g
- Drug uptake [18]: 0.56 % ID/g
- Drug uptake [19]: 30.5 % ID/g
- Drug uptake [20]: 1.15 % ID/g
- Drug uptake [21]: 0.42 % ID/g
- Drug uptake [22]: 7.74 % ID/g
- Drug uptake [23]: 6.1 % ID/g
- Drug uptake [24]: 12.2 % ID/g
- Drug uptake [25]: 4.2 % ID/g
- Drug uptake [26]: 11.2 % ID/g
- Drug uptake [27]: 3.79 % ID/g
- Drug uptake [28]: 14.68 % ID/g
- Drug uptake [29]: 2.39 % ID/g
- Drug uptake [30]: 0.5 % ID/g
- Drug uptake [31]: 4.02 % ID/g
- Drug uptake [32]: 2.17 % ID/g
- Drug uptake [33]: 5.66 % ID/g
- Drug uptake [34]: 5.46 % ID/g
- Drug uptake [35]: 30.16 % ID/g
- Drug uptake [36]: 4.75 % ID/g
- Drug uptake [37]: 15.2 % ID/g
- Drug uptake [38]: 8.16 % ID/g
- Drug uptake [39]: 7.54 % ID/g
- Drug uptake [40]: 5.39 % ID/g
- Drug uptake [41]: 1.87 % ID/g
- Drug uptake [42]: 0.67 % ID/g
- Drug uptake [43]: 8.76 % ID/g
- Drug uptake [44]: 1.58 % ID/g
